Experimental findings from ChEMBL document CHEMBL1139082, “A potent and orally active HIV-1 integrase inhibitor” (Bioorg Med Chem Lett, 2007) are described below.

The nature of data set [1]: Partition coefficient, log P at pH 7.4. The format is physicochemical. The conditions noted are these: octanol/water. Summed up:
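Octanol/buffer partition measured by HPLC at each compound's maximum absorbance. Log P = log[(octanol area × octanol dilution)/(buffer area × buffer dilution)].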

For data set [2], the system named is Human immunodeficiency virus 1. Nature of the data set: Antiviral activity against HIV1 3B in MT4 cells assessed as decrease in HIV1 p24 core antigen in presence of normal human serum. The format is functional. To be noted: Human immunodeficiency virus 1, 3B. Summed up: (§1)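 MT-4 human T-lymphoid cells infected with HIV-1 IIIb, cultured with increasing inhibitor concentrations; readout is the decrease in p24 core antigen. IC95 is the concentration giving 95% inhibition of viral growth versus control. Line 1 used 10% fetal bovine serum; line 2 used 50% normal human serum. n ≥ 2; lower limit ~7 nM; SD ~2-fold.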

The target in data set [3] is Human immunodeficiency virus type 1 integrase (Human immunodeficiency virus 1, UniProt Q7ZJM1). Kind of data set: Inhibition of HIV1 recombinant integrase catalyzed strand transfer activity.
The species named for a further data set is Homo sapiens. Kind of data set: Protein binding in human plasma by ultrafiltration method. To be noted: read-out: PB (converted).
Data set [4] relates to Human immunodeficiency virus 1. Kind of data set: Antiviral activity against HIV1 3B in MT4 cells assessed as decrease in HIV1 p24 core antigen in presence of FBS. The class given is functional. To be noted: Human immunodeficiency virus 1, 3B. In outline:
as §1

The nature of data set [5]: Clearance in dog at 1 mg/kg, iv. The format is ADME, organism-based, Canis lupus familiaris. The conditions noted are these: in vivo. On the set-up: dose 1 mg/kg, route intravenous. In outline: (§2)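 Dog and rhesus monkeys were given sodium salt intravenously at 1 mg/kg, dissolved in DMSO. Half-life (h) and clearance (mL/min/kg) were derived from plasma concentrations after iv dosing.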

Data set [6] can be described thus: Clearance in rhesus monkey at 1 mg/kg, iv. The format is ADME, organism-based, Macaca mulatta. On the set-up: dose 1 mg/kg, route intravenous. To be noted: in vivo. Summed up: as §2
Data set [7] is described as follows: Half life in dog at 1 mg/kg, iv. To be noted: in vivo. Details: dose 1 mg/kg, route intravenous. The class given is ADME, organism-based, Canis lupus familiaris. In outline: as §2
Data set [8] is described as follows: Clearance in rat at 2 mg/kg, iv. The format is ADME, organism-based. The conditions noted are these: in vivo. Details: dose 2 mg/kg, route intravenous. In outline:
(§3)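 Rats received the sodium salt intravenously at 2 mg/kg, dissolved in DMSO. Half-life (h) and clearance (mL/min/kg) were derived after iv administration.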

Data set [9] in a line: Oral bioavailability in rat at 10 mg/kg. The class given is ADME, organism-based. The conditions noted are these: in vivo. Summed up:
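Sodium salt was ground and given orally to rats at 10 mg/kg as a 1% aqueous methylcellulose solution/suspension. Percent bioavailability was taken after oral administration.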

Data set [10] deals with Human immunodeficiency virus 1. Nature of the data set: Antiviral activity against HIV1 with integrase […] mutant. The format is functional, organism-based. In outline:
(§4)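 HIV-1 carrying site-directed integrase mutations (mutations first seen in serial cell-culture passage under integrase inhibitors) tested in cell culture. Activity is expressed as fold loss in efficacy relative to wild-type virus.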

Data set [11] relates to Human immunodeficiency virus 1. Kind of data set: Antiviral activity against HIV1 with integrase F121Y mutant. The format is functional, organism-based. In outline:
as §4

The subject of data set [12] is Human immunodeficiency virus 1. Nature of the data set: Antiviral activity against HIV1 with integrase V151l mutant. The format is functional, organism-based. Summed up: as §4
The subject of data set [13] is Human immunodeficiency virus 1. Kind of data set: Antiviral activity against HIV1 with integrase T66l/S153Y mutant. The class given is functional, organism-based. Summed up: as §4
For data set [14], the system named is Human immunodeficiency virus 1. Nature of the data set: Antiviral activity against HIV1 with integrase T66l/M154l mutant. The format is functional, organism-based. In outline:
as §4

A short description of data set [15]: Oral bioavailability in dog at 1 mg/kg. The conditions noted are these: in vivo. The class given is ADME, organism-based, Canis lupus familiaris. Summed up: (§5)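 Sodium salt was ground and given orally at 1 mg/kg to dogs and rhesus monkeys as a 0.5% aqueous methylcellulose suspension. Percent bioavailability was taken after oral administration.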
Data set [16] is described as follows: Half life in rat at 2 mg/kg, iv. The class given is ADME, organism-based. Details: dose 2 mg/kg, route intravenous. The conditions noted are these: in vivo. In outline: as §3
For data set [17], the system named is Human immunodeficiency virus 1. Nature of the data set: Antiviral activity against HIV1 with integrase N155S mutant. The format is functional, organism-based. Summed up: as §4
The nature of data set [18]: Half life in rhesus monkey at 1 mg/kg, iv. The class given is ADME, organism-based, Macaca mulatta. Details: dose 1 mg/kg, route intravenous. The conditions noted are these: in vivo. In outline: as §2
In data set [19] the test system is Human immunodeficiency virus 1. Nature of the data set: Antiviral activity against HIV1 with integrase T125K mutant. The format is functional, organism-based. In outline: as §4
Data set [20] can be described thus: Solubility at pH 7.4 by equilibrium solubility assay. The class given is physicochemical. To be noted: buffer. Summed up:
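Crystalline drug was suspended in 10 mM sodium phosphate, pH 7.4, and equilibrated at room temperature for 5 days. Aliquots were centrifuged 15,000 rpm for 15 min. Solution concentration was measured by HPLC at days 2 and 5 and taken as solubility.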

A short description of data set [21]: Oral bioavailability in rhesus monkey at 1 mg/kg. The class given is ADME, organism-based, Macaca mulatta. To be noted: in vivo. In outline:
as §5

A further data set deals with Plasma. Nature of the data set: Fraction unbound in human plasma after 30 mins by ultracentrifugation method. The format is ADME, cell-free. The conditions noted are these: 0.5 h. Summed up:
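14C-labelled compound was spiked into human plasma (pH 7.4) at final 1, 5 and 20 µM and incubated 30 min at 37 °C. Ultracentrifugation at 180,000g, 37 °C, overnight (~18 h). Supernatant aliquots were counted by liquid scintillation with quench correction; fu (%) = dpm in protein-free fraction / dpm in original plasma × 100.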

Values after ≈ are worked out from the molar mass of the structure shown. Active and inactive are the calls of the source. The calls are words filed in the database; no cut-off is given here.

Human immunodeficiency virus type 1 integrase, sequence (Q7ZJM1 whole entry): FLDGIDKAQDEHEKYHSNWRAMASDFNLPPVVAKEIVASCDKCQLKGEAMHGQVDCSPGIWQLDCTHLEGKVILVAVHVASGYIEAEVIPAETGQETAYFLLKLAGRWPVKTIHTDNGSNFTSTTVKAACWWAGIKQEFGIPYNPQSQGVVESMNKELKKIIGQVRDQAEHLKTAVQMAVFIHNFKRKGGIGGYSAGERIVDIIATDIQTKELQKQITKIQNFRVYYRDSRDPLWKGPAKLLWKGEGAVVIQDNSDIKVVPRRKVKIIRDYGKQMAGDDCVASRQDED

As to `CNC(=O)c1cc(F)ccc1CNC(=O)c1ncc2cccnc2c1O`, the pH-dependent lipophilicity (logD) – broadly, the decadic logarithm of the distribution of all forms, ionised or not, between an organic phase and buffer at a given pH – in data set [1] came to 1.4. In [2], the IC95 – broadly, the point of the concentration-response curve where the effect stands at 95% – stood at 1.04 µM. Moreover, the IC50 (commonly the concentration that inhibits the measured activity by half) in data set [3] was determined as 51 nM. In the data set filed under Homo sapiens, the fraction unbound was 0.02.

For the molecule `CNS(=O)(=O)c1cc(F)ccc1CNC(=O)c1nc(N2CCCCS2(=O)=O)c2cccnc2c1O`, the logD in [1] came to 1.9. Also, the IC95 in data set [2] is 0.125 µM; in data set [4] it was < 0.008 µM. In addition, in [3], the half-maximal inhibitory concentration (IC50) worked out at 45 nM. Moreover, in the data set filed under Homo sapiens, the fraction unbound was 0.01.

`CN(C)C(=O)c1cc(F)ccc1CNC(=O)c1nc(N2CCCCS2(=O)=O)c2cccnc2c1O` registered a log distribution coefficient (logD) in data set [1] of 1. Further, the concentration for an effect of 95% (IC95) is 0.063 µM in [2] and 0.023 µM in [4]. The concentration for half-maximal inhibition (IC50) in [3] stood at 110 nM. Moreover, the fraction unbound in the data set listed under Homo sapiens was 0.1.

The molecule `O=C(NCc1ccc(F)cc1)c1ncc2cccnc2c1O` yielded a logD in data set [1] of 2.4. In addition, in [2], the IC95 came to 5 µM. The fraction unbound in the data set listed under Homo sapiens is 0.01.

For the molecule `O=C(NCc1ccc(F)cc1)c1nc(N2CCCCS2(=O)=O)c2cccnc2c1O`, the clearance – broadly, the rate of elimination divided by the concentration – in [5] worked out at 2 mL/min/kg; in [6], 6.6 mL/min/kg; in data set [8] it was 2.8 mL/min/kg. Further, the results for the half-life in data set [7], in data set [16] and in [18] were 174 min, 72 min and 42 min, respectively. For the same molecule, the bioavailability (as a rule, dose-corrected exposure relative to a reference, in per cent) in data set [9] turned out to be 41%; in [15], 24%; in data set [21] it was 51%. In addition, the outcome in data set [10], in data set [11], in data set [12], in data set [13], in [14] and in data set [17] was Active. For the same molecule, the result in [19] was Active. In addition, the logD in data set [1] was 2.1. For the same molecule, the 95% effect concentration (IC95) came out at 0.102 µM in data set [2] and 0.015 µM in data set [4]. Further, in data set [20], the Solubility (usually how much of the substance goes into solution per volume) is 210 ng/mL (≈ 0.488 µM).

In turn, `CN(C)C(=O)Cc1ccccc1CNC(=O)c1nc(N2CCCCS2(=O)=O)c2cccnc2c1O` came in with a log distribution coefficient (logD) in data set [1] of 1. Further, the IC95 came out at 1 µM in data set [2] and 0.167 µM in data set [4]. For the same molecule, in data set [3], the IC50 is 14 nM. Moreover, the fraction unbound in the data set filed under Homo sapiens was 0.06.

In the case of `O=[14C](NCc1ccc(F)cc1)c1nc(N2CCCCS2(=O)=O)c2cccnc2c1O`, the Activity with Plasma turned out to be 1.5%.

Consider `O=C(NCc1ccccc1)c1nc(N2CCCCS2(=O)=O)c2cccnc2c1O`, for which, in data set [1], the pH-dependent lipophilicity (logD) came out at 1.9. For the same molecule, the IC95 in [2] was found to be 1 µM; in data set [4], 0.125 µM. Also, in data set [3], the IC50 turned out to be 10 nM.

In the data set on Plasma, `CNC(=O)c1cc(F)ccc1CN[14C](=O)c1nc(N2CCCCS2(=O)=O)c2cccnc2c1O` had an Activity of 15%.

On to `CNC(=O)c1cc(F)ccc1CNC(=O)c1nc(N2CCCCS2(=O)=O)c2cccnc2c1O`, for which the results for the clearance in data set [5], in data set [6] and in [8] were 2.8 mL/min/kg, 18.3 mL/min/kg and 8.6 mL/min/kg, respectively. Also, the half-life – broadly, how long it takes for the measured level to halve – is 108 min in data set [7], 72 min in data set [16] and 84 min in data set [18]. The bioavailability in data set [9] was determined as 45%; in [15], 65%; in data set [21], 23%. The result in data set [10], in data set [11], in data set [12], in data set [13], in data set [14] and in data set [17] was Active. Also, in data set [19], the outcome was Active. Moreover, the logD in data set [1] stood at 1.6. The concentration for an effect of 95% (IC95) came out at 0.016 µM in data set [2] and 0.007 µM in [4]. Moreover, in data set [3], the IC50 was 10 nM. In addition, the fraction unbound in the data set listed under Homo sapiens is 0.08. Besides, the solubility (thermodynamic) (commonly the concentration in solution at equilibrium with solid) in data set [20] turned out to be 2.3 µg/mL (≈ 4.72 µM).

On to `CN(C)S(=O)(=O)c1cc(F)ccc1CNC(=O)c1nc(N2CCCCS2(=O)=O)c2cccnc2c1O`, for which, in data set [1], the logD was determined as 1.9. In addition, the IC95 in data set [2] was determined as 0.094 µM; in [4], 0.016 µM. The IC50 in data set [3] stood at 30 nM. Besides, in the data set filed under Homo sapiens, the fraction unbound was 0.03.

`CNC(=O)Cc1ccccc1CNC(=O)c1nc(N2CCCCS2(=O)=O)c2cccnc2c1O` had a log distribution coefficient (logD) in data set [1] of 1. For the same molecule, the results for the concentration for an effect of 95% (IC95) in data set [2] and in [4] were 0.438 µM and 0.109 µM, respectively. Besides, the half-maximal inhibitory concentration (IC50) in data set [3] worked out at 7 nM. In addition, the fraction unbound in the data set listed under Homo sapiens is 0.08.
